The values that follow come from ChEMBL document CHEMBL1921751, “Discovery of small molecules that enhance astrocyte differentiation in rat fetal neural stem cells” (Bioorg Med Chem Lett, 2011).

Data set [1] has as its system NSC. Briefly: Induction of GFAP mRNA expression in Sprague-Dawley rat embryonic cortex NSC at 5 uM after 1 day by RT-PCR analysis relative to control. Type of data set: functional. The method, boiled down: (§1)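 First-strand cDNA was made from 2 µg total RNA using oligo(dT) primers and RevertAid reverse transcriptase. PCR ran 94 °C 5 min, then 26 cycles of 94 °C, 55–58 °C and 72 °C (0.5 min each), with a final 72 °C extension for 10 min.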

The test system of data set [2] is NSC. Briefly: Induction of Sprague-Dawley rat embryonic cortex NSC differentiation assessed as TuJ1-positive cells at 5 uM after 4 days by immunocytochemistry analysis. The format is functional, cell-based. The method, boiled down:
(§2)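 E14 rat cortical NSCs were grown as neurospheres, dissociated and plated on poly-D-lysine in growth-factor-free medium with 2% B27. They received 5 µM compound or 0.05% DMSO at 37 °C, 5% CO2, for 4 days. Cells were fixed in 4% PFA, stained with anti-GFAP or TuJ1 plus Cy3 secondary, and DAPI-counterstained. Positive/DAPI cells in random fields were normalised to control; mean±SEM, n=6, t-test.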

Data set [3] concerns NSC. Briefly: Induction of beta3 tubulin mRNA expression in Sprague-Dawley rat embryonic cortex NSC at 5 uM after 1 day by RT-PCR analysis. The format is functional, cell-based. The method, boiled down:
as §1

Data set [4] has as its system NSC. Briefly: Induction of S100 mRNA expression in Sprague-Dawley rat embryonic cortex NSC at 5 uM after 1 day by RT-PCR analysis relative to control. Type of data set: functional. A digest of the protocol: as §1
The test system of data set [5] is NSC. Briefly: Induction of Sprague-Dawley rat embryonic cortex NSC differentiation assessed as GFAP-positive cells at 5 uM after 4 days by immunocytochemistry analysis relative to control. The format is functional. A digest of the protocol:
as §2

In data set [6] the test system is NSC. Briefly: Cytotoxicity against Sprague-Dawley rat embryonic cortex NSC assessed as reduction in nuclei count at 5 uM after 4 days using DAPI staining by fluorescent microscopic analysis. The format is cell-based. The following applies: 96 h.
The test system of data set [7] is NSC. Briefly: Cytotoxicity against Sprague-Dawley rat embryonic cortex NSC assessed as changes in morphology at 5 uM after 4 days by microscopic analysis. The format is cell-based. As to conditions: 96 h.

Calls of active or inactive are those of the source. No cut-off for these calls is given here.

With `CC(C)(C)OC(=O)NC(c1ccc(F)cc1)c1nnc(-c2ccccc2)o1` (configuration not stated), the outcome in the data set with NSC [1], in the data set on NSC [4] and in the data set on NSC [5] was Active. In addition, the result in the data set on NSC [2] and with NSC [3] was inactive.

As for `O=S(=O)(NC(c1ccc(F)cc1)c1nnc(-c2ccccc2)o1)c1ccccc1` (configuration not stated), the outcome with NSC [1], in the data set with NSC [4] and with NSC [5] was Active. Also, the outcome with NSC [2] and with NSC [3] was inactive.

Regarding `O=S(=O)(Cc1ccccc1)NC(c1ccc(F)cc1)c1nnc(-c2ccccc2)o1` (configuration not stated), the result in the data set on NSC [1], with NSC [4] and with NSC [5] was Active. Further, the outcome in the data set on NSC [2] and with NSC [3] was inactive.

As to `O=C(NC(c1ccc(F)cc1)c1nnc(-c2ccccc2)o1)c1ccccc1` (configuration not stated), the result with NSC [1], in the data set on NSC [4] and in the data set with NSC [5] was Active. In addition, the result in the data set on NSC [2] and with NSC [3] was inactive.

For the compound `O=C(Cc1ccccc1)NC(c1ccc(F)cc1)c1nnc(-c2ccccc2)o1` (configuration not stated), the “fold change (FC)” value with NSC [1], in the data set with NSC [4] and in the data set with NSC [5] was 2 each time. The outcome in the data set on NSC [2] and with NSC [3] was inactive.

As to `O=C(Cc1ccccc1)NC(c1ccccc1)c1nnc(-c2ccccc2)o1` (configuration not stated), the Activity entry in the data set on NSC [6] and in the data set with NSC [7] was “Non-toxic” in each case. Further, the “fold change (FC)” value in the data set with NSC [1], with NSC [4] and with NSC [5] was 2 throughout. Further, the outcome with NSC [2] and with NSC [3] was inactive.
